Source: PubChem (The Scripps Research Institute Molecular Screening Center)
In the library only some 1.5% were active in any assay of this set; here they are far more common.
DAGLB inhibitor: blocks human DAGLB lipase activity | Q8NCG7 | HEK293T DAGLB membrane lysate, EnzChek fluorogenic substrate | inhibition, % at 5.17 µM | 340,000 compounds, 0.059% hits | AID 504411; in the data active means inhibition above about 34%;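 further: 0% = enzyme with vehicle and 100% = wells lacking enzyme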
HTRA1 inh: inhibitors of human serine peptidase HTRA1; Q92743; recombinant HTRA1, FP-rhodamine activity-based probe, fluorescence polarization; inhibition, % at 5.96 µM; 340,000 compounds, 0.5% hits; in the data active means inhibition above about 36%;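 further: 0% = enzyme with DMSO and 100% = wells lacking enzyme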
SIAE primary: inhibitors of human sialic acid acetylesterase SIAE; AID 1053197; inhibition, % at 9.66 µM; 370,000 compounds, 0.69% hits; SIAE FP-Rh probe binding, fluorescence polarization;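 active means inhibition above a cutoff: mean of compounds within the control limits plus 3 SD of those, cut at about 17% in these data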;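 further: 0% = plate median of compound wells and 100% = probe without SIAE protein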
TCR-CD3 inh: inhibitors of human TCR-CD3 interaction; TAMRA-labeled TCR probe fluorescence, biochemical; inhibition, % at 9.4 µM; 360,000 compounds, 0.37% hits; in the data active means inhibition above about 19%;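 further: recombinant mutant TCR 2C K166C tagged with TAMRA read by polarization; 0% = receptor in buffer alone and 100% = receptor with positive control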
mABHD4 FP: ABHD4 (mouse) inhibition, primary FP screen; Q8VD66; purified mABHD4, FP-Rh probe fluorescence polarization; inhibition, % at 8.92 µM; 370,000 compounds, 0.54% hits;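 active means inhibition exceeding the mean over every tested compound plus 3 SD, cut at about 30% in these data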;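 further: 0% = plate median of compound wells and 100% = S159A mutant with DMSO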
Target sequence (Q8VD66 whole entry, looked up): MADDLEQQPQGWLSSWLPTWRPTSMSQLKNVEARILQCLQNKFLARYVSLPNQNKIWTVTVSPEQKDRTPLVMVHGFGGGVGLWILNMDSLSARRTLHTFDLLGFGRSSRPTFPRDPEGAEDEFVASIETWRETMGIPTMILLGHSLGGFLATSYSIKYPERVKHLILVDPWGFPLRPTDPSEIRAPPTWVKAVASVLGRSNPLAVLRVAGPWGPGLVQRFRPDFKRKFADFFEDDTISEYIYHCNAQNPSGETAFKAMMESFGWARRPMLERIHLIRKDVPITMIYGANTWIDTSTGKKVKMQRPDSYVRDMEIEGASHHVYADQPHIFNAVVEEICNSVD
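Assay system: mABHD4 protein; medium: HEPES pH 7.0, NaCl, Pluronic buffer; dosing: 8.92 µM, single dose; schedule: 45 min + 60 min at 25 °C; signal: FP readout, ex 525 nm / em 598 nm; read-out: normalized percent inhibition of probe labeling; repeats: single replicate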
SIAE confirm: confirmation of human SIAE inhibitors; shares compounds with SIAE primary; SIAE FP-Rh activity-based probe, fluorescence polarization; inhibition, % at 9.66 µM; 2,300 compounds, 13% hits;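 active means mean inhibition of the replicates above the hit cutoff set in the primary screen, cut at about 17% in these data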;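 further: 0% = SIAE with DMSO and probe and 100% = probe without SIAE; inhibitors lower polarization as more probe stays unbound to SIAE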
Starred values were filed as active, the others as inactive; nt = no result shown.

SMILES	DAGLB inhibitor	HTRA1 inh	SIAE primary	TCR-CD3 inh	mABHD4 FP	SIAE confirm
COC(=O)c1cc2c(c3c4cc(OC)ccc4n(S(=O)(=O)c4ccccc4)c13)C(=O)N(C)C2	nt	nt	0.6	5.4	1.7	nt
Cc1ccc2[nH]c3c(N4CCc5ccccc5C4)ncnc3c2c1	2.8	-26.6	23.2*	1.5	29.3	13.0
Cc1ccc2cccc(N)c2n1	-3.5	12.1	32.1*	9.9	5.1	5.2
Cc1ccc(C(=O)N2CCC(Oc3cccnc3)CC2)c(C)c1	nt	nt	-0.2	nt	4.5	nt
COc1ccc(NC(=O)OC[C@@H]2CSCCS(=O)(=O)N2)cc1	nt	nt	1.5	1.7	2.6	nt
Cc1ncc(CO)c(/C=N/NC(=S)Nc2ccc(C(C)C)cc2)c1O	-2.2	29.3	17.5*	14.0	10.7	14.8
Cc1sc2nc(CN3CCOCC3)nc(N3CCOCC3)c2c1C	-0.8	1.9	20.6*	4.2	4.8	5.5
CN(C)c1ccc(CNc2nc3cc(-c4ccc(F)cc4)sc3c(=O)n2C)cc1	nt	nt	17.4*	0.9	-7.0	2.6
COc1ccc(N(C(=O)c2ccco2)C(C(=O)NC2CCCC2)c2ccc(N(C)C)cc2)cc1OC (configuration not stated)	1.5	2.2	25.9*	0.0	1.4	3.6
Cc1ccc(S(C)(=O)=O)cc1C(=O)Nc1ccc(S(=O)(=O)Nc2nccs2)cc1	-2.0	4.1	23.9*	-2.9	24.2	0.9
CC(C)(Oc1ccc(Cl)cc1)C(=O)O/N=C(\N)c1ccncc1	-4.3	-7.3	17.9*	1.8	-1.4	0.9
Cc1ccc(CN2CCN(Cc3cc(=O)c4ccccc4[nH]3)CC2CCO)o1 (configuration not stated)	-0.9	0.2	17.1*	-0.3	0.1	-10.1
O=C(COC(=O)c1ccccc1SCC(=O)N1CCCC1)Nc1ccc(OC(F)F)cc1	0.8	2.1	19.8*	2.5	-7.3	1.3
O=C(C(=O)N1CCC(CNC(=O)C2COc3ccccc3O2)CC1)c1cc2ccccc2o1 (configuration not stated)	nt	nt	0.2	5.6	-2.5	nt
CC(C)CN(C(=O)C1CCCCC1)C1CCS(=O)(=O)C1 (configuration not stated)	-1.6	4.1	18.0*	-2.7	10.5	2.6
O=C(Nc1ncc([N+](=O)[O-])s1)c1cccc([N+](=O)[O-])c1	3.5	0.7	-3.4	-5.0	5.1	nt
CCN(CC)c1ccc(/C=N/NC(=O)c2cccc(S(=O)(=O)Nc3ccccc3OC)c2)c(O)c1	7.8	36.5*	35.3*	14.7	23.0	7.7
Cc1[nH]c2ccccc2c1/C=N/NC(=O)c1ccccc1	-2.4	2.5	2.9	-5.4	-1.6	nt
Nc1sc(-c2ccccc2)cc1C(=O)NCCc1c[nH]c2ccccc12	nt	nt	25.8*	-1.9	1.0	8.1
O=C(N[C@@H](Cc1cccnc1)C(=O)N1CCC[C@H]1C(=O)NCc1ccccc1)c1ccc(Cl)c(Cl)c1	nt	nt	-2.4	5.2	-0.7	nt
COc1cc(NC(=O)[C@H]2O[C@@H](n3cnc4c(N)ncnc43)[C@H](O)[C@@H]2O)cc(OC)c1OC	nt	nt	61.3*	3.7	3.6	69.1*
CC1=C(C(=O)N(C(C)C)C(C)C)CC(CC(=O)NCc2cccs2)C(=O)N1CCCN1CCCC1=O (configuration not stated)	nt	nt	20.8*	-6.3	5.3	0.4
CC(=O)c1cccc(NC(=S)NCCCCc2ccccc2)c1	-4.4	-35.2	42.5*	1.4	-9.0	47.2*
COCCN(CCOC)C(=O)CSc1ccc(S(=O)(=O)N2CCN(C)CC2)cn1	-1.5	3.2	0.5	1.3	0.6	nt
CN1[C@@H](Cc2ccccc2)COc2cc(F)ccc2S1(=O)=O	nt	nt	-1.7	nt	-12.1	nt
SMILES	DAGLB inhibitor	HTRA1 inh	SIAE primary	TCR-CD3 inh	mABHD4 FP	SIAE confirm
COc1ccc(S(=O)(=O)N(C)C[C@H]2Oc3ccc(NC(=O)Nc4ccc5c(c4)OCO5)cc3C(=O)N([C@H](C)CO)C[C@@H]2C)cc1	2.2	-2.5	12.2	-4.0	8.0	nt
COCc1[nH]nc2c1C(c1ccc(Br)cc1)N(c1ccc(OC)cc1)C2=O (configuration not stated)	nt	nt	4.9	-3.7	-7.7	nt
Cn1cc(/C=N\NC(=O)C2COc3ccccc3O2)c2ccccc21 (configuration not stated)	nt	nt	20.0*	0.7	-8.8	0.7
COc1ccc(NC(=O)Nc2cccs2)cn1	0.8	-0.8	17.9*	0.2	10.1	4.9
C[C@@H]1CCCCO[C@@H](CN(C)C(=O)NC2CCCCC2)[C@@H](C)CN([C@H](C)CO)C(=O)c2cc(N(C)C)ccc2O1	nt	nt	2.9	-3.4	7.7	nt
Cc1cc(Nc2cc(F)c(F)c(F)c2)cc(=O)n1-c1cc(F)c(F)c(F)c1	nt	nt	-6.3	-4.8	-4.5	nt
Cc1cc(C(=O)O[C@H]2CCC[C@]3(C(=O)N(Cc4ccccc4)c4ccccc43)[C@H]2NC(=O)CCc2ccccc2)no1	nt	nt	7.2	nt	-0.8	nt
Cc1ccc(/C=C2\C(=O)NC(=O)N2C)o1	-3.2	-1.2	19.0*	0.5	1.9	-0.3
Cc1ccn2c(NC3CCCC3)c(-c3ccncc3)nc2c1	0.4	3.3	17.8*	1.8	-4.4	-0.6
CCN(CC)C(=O)CC[C@@H]1CC[C@]2(CCCN(Cc3ccccn3)C2)O1	nt	nt	4.8	nt	1.8	nt
COC(=O)N1C[C@H](Oc2cccc3ccccc23)[C@H]2C[C@@H]1c1ccccc1O2	nt	nt	-1.5	6.3	-15.2	nt
COc1ccc(-c2nc3cc(C)ccn3c2NC(=O)c2ccccc2OC)cc1	-1.8	-3.1	-0.9	7.8	3.4	nt
c1cc(N2CCOCC2)ccc1-c1ccc2nncn2c1	nt	nt	2.5	1.0	3.9	nt
COc1ccc(OC)c(NC(=O)CSc2nc3[nH]c(=O)cc(O)c3s2)c1	4.3	-3.2	18.8*	5.9	16.0	-2.8
CCOC(=O)c1ccc2c(c1)n(CC)c(/C=C/Nc1ccccc1)[n+]2CC	6.5	-1.3	17.9*	-5.6	2.4	5.3
CN1C(=O)c2cc(NC(=O)C3CCCCC3)ccc2OC[C@H]2O[C@@H](CC(=O)NC3CCCC3)CC[C@H]21	nt	nt	-5.4	nt	2.6	nt
Cc1nc2c3ccccc3nc(NNC(=O)CCC(=O)N3CCCC(C)C3)n2n1 (configuration not stated)	2.3	4.8	19.1*	10.4	5.0	1.4
COc1ccc(N2C(=O)c3[nH]nc(-c4ccccc4)c3C2c2ccc(Br)cc2)cc1 (configuration not stated)	nt	nt	-27.0	1.8	-23.0	nt
Nc1[nH]c(C(=O)c2ccccc2)c(-c2ccccc2Br)c1C(=O)NCCc1c[nH]c2ccccc12	nt	nt	19.4*	0.4	18.0	6.6
CN=CC1=C(O)CC(C)(C)CC1=O	-0.8	4.0	6.3	-0.1	12.6	nt
O=C(O)c1ccc(COc2ccc3ccccc3c2)o1	1.4	1.1	-0.6	-1.7	-1.1	nt
